Data published in ChEMBL document CHEMBL1799966, “Synthesis and anticancer activity of oxindole derived imidazo[1,5-a]pyrazines” (Eur J Med Chem, 2011).

How the values were obtained:
Format in all cases: functional
NCI-H522 = test: Anticancer activity against human NCI-H522 cells assessed as mean cell growth at 10^-5 M after 48 hrs by SRB assay
Procedure, shortened: (§1)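 NCI-60 primary screen run to the US NCI protocol. Compound added at a single concentration of 10^-5 M and cultures incubated 48 h. The end point was sulforhodamine B (SRB) protein staining, reported as percent growth of treated cells relative to untreated control cells.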

MDA-MB-468 = test: Anticancer activity against human MDA-MB-468 cells assessed as mean cell growth at 10^-5 M after 48 hrs by SRB assay; procedure, shortened: as §1
IGROV-1 = test: Anticancer activity against human IGROV1 cells assessed as mean cell growth at 10^-5 M after 48 hrs by SRB assay; procedure, shortened: as §1
T47D = test: Anticancer activity against human T47D cells assessed as mean cell growth at 10^-5 M after 48 hrs by SRB assay; procedure, shortened: as §1
DU-145 = test: Anticancer activity against human DU145 cells assessed as mean cell growth at 10^-5 M after 48 hrs by SRB assay; procedure, shortened: as §1
SR = test: Anticancer activity against human SR cells assessed as mean cell growth at 10^-5 M after 48 hrs by SRB assay; procedure, shortened: as §1
MCF7 = test: Anticancer activity against human MCF7 cells assessed as mean cell growth at 10^-5 M after 48 hrs by SRB assay; procedure, shortened: as §1
A498 = test: Anticancer activity against human A498 cells assessed as mean cell growth at 10^-5 M after 48 hrs by SRB assay; procedure, shortened: as §1
COLO 205 = test: Anticancer activity against human COLO205 cells assessed as mean cell growth at 10^-5 M after 48 hrs by SRB assay; procedure, shortened: as §1
ACHN = test: Anticancer activity against human ACHN cells assessed as mean cell growth at 10^-5 M after 48 hrs by SRB assay; procedure, shortened: as §1

Molecule Cc1ccc(-c2nc(/C=C3/C(=O)N(C)c4ccc(F)cc43)c3ccccn23)cc1 has an Activity (NCI-H522) of 99.39%.
O=C1Nc2ccccc2/C1=C\c1nc(-c2ccccc2)n2ccccc12 was tested, and the Activity (MDA-MB-468) was 87.51%.
CN1C(=O)/C(=C/c2nc(-c3cccc(F)c3)n3ccccc23)c2ccccc21 gave an Activity (IGROV-1) of 70.98%.
Work on CN1C(=O)/C(=C/c2nc(-c3ccccc3)n3ccccc23)c2ccccc21 yielded an Activity (T47D) of 85.21%.
Cc1ccc(-c2nc(/C=C3/C(=O)Nc4ccccc43)c3ccccn23)cc1 showed an Activity (DU-145) of 78.55%.
Molecule O=C1Nc2ccc(F)cc2/C1=C\c1nc(-c2ccccc2F)n2ccccc12 has an Activity (DU-145) of 80.9%.
COc1ccc(-c2nc(/C=C3/C(=O)N(C)c4ccccc43)c3ccccn23)cc1 was tested, and the Activity (SR) was 77.31%.
Molecule Cc1ccc(-c2nc(/C=C3/C(=O)Nc4ccc(F)cc43)c3ccccn23)cc1 has an Activity (DU-145) of 74.57%.
Work on COc1ccc(-c2nc(/C=C3/C(=O)Nc4ccc(F)cc43)c3ccccn23)cc1 yielded an Activity (MCF7) of 101.96%.
O=C1Nc2ccc(F)cc2/C1=C\c1nc(-c2ccc(F)cc2)n2ccccc12 gave an Activity (A498) of 97.53%.
CN1C(=O)/C(=C/c2nc(-c3ccccc3F)n3ccccc23)c2cc(F)ccc21 showed an Activity (COLO 205) of 99.95%.
Work on COc1ccc(-c2nc(/C=C3/C(=O)Nc4ccccc43)c3ccccn23)cc1OC yielded an Activity (MCF7) of 82.66%.
Work on COc1cc(-c2nc(/C=C3/C(=O)N(C)c4ccccc43)c3ccccn23)cc(OC)c1OC yielded an Activity (SR) of 98.17%.
COc1ccc(-c2nc(/C=C3/C(=O)N(C)c4ccccc43)c3ccccn23)cc1OC was tested, and the Activity (NCI-H522) was 103.43%.
In the case of CN1C(=O)/C(=C/c2nc(-c3ccccc3F)n3ccccc23)c2ccccc21, the Activity (DU-145) is reported as 84.72%.
Molecule O=C1Nc2ccccc2/C1=C\c1nc(-c2ccc(F)cc2)n2ccccc12 has an Activity (MDA-MB-468) of 39.31%.
Molecule COc1ccc(-c2nc(/C=C3/C(=O)Nc4ccccc43)c3ccccn23)cc1 has an Activity (ACHN) of 72.54%.
